Measurements from ChEMBL document CHEMBL4052792, “3-Hydroxykynurenine, a Tryptophan Metabolite Generated during the Infection, Is Active Against Trypanosoma cruzi” (ACS Med Chem Lett, 2017).
The source made the active and inactive calls. No cut-off for these calls is given here.

Assays:
Trypanosoma cruzi [1] = assay: Trypanocidal activity against Trypanosoma cruzi Tulahuen trypomastigotes infected in mouse whole blood assessed as increase in parasite death at 0.2 uM by trypan blue assay; type: functional; details: TDE = time-dependent effect
Trypanosoma cruzi [2] = assay: Trypanocidal activity against Trypanosoma cruzi Tulahuen trypomastigotes infected in mouse whole blood assessed as viable trypomastigote cells at 20 uM after 96 hrs by trypan blue assay relative to control; type: functional
In short: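 Trypomastigotes were exposed to 20 μM in 100% whole blood at 37 °C. Viable parasites were counted after 24, 48, 72 and 96 h. Results are means ± SD of three independent experiments.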

Trypanosoma cruzi [3] = assay: Induction of mitochondrial membrane depolarization in Trypanosoma cruzi Tulahuen trypomastigotes at 0.2 uM after 24 hrs by Rh123/propidium iodide staining-based flow cytometric analysis (reference value: 3.25 +/- 1.66%); type: functional
In short: (§1)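 Trypomastigotes were treated with 3-HK for 24 h at 37 °C, then incubated with PI plus Rh123. Rh123 fluorescence was read by flow cytometry in PI-negative (live) parasites. The depolarized fraction was taken as the low-fluorescence M2 population. Index of variation = (treated median − control median)/control median. Three experiments were run.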

Trypanosoma cruzi [4] = assay: Induction of mitochondrial membrane depolarization in Trypanosoma cruzi Tulahuen trypomastigotes at 2000 uM after 24 hrs by Rh123/propidium iodide staining-based flow cytometric analysis (reference value: 3.25 +/- 1.66%); type: functional; in short: as §1
Trypanosoma cruzi [5] = assay: Induction of mitochondrial membrane depolarization in Trypanosoma cruzi Tulahuen trypomastigotes at 8000 uM after 24 hrs by Rh123/propidium iodide staining-based flow cytometric analysis (reference value: 3.25 +/- 1.66%); type: functional; in short: as §1
Trypanosoma cruzi [6] = assay: Induction of mitochondrial membrane potential in Trypanosoma cruzi Tulahuen trypomastigotes at 10 mM after 24 hrs by Rh123/PI staining-based flow cytometric analysis (reference value: 3.25 +/- 1.66%); type: functional; in short: as §1
Trypanosoma cruzi [7] = assay: Trypanocidal activity against Trypanosoma cruzi Tulahuen amastigotes infected in BALB/C mouse bone marrow derived macrophages assessed as decrease in intracellular parasite growth after 72 hrs by immunofluorescence assay; type: functional, cell-based
In short: (§2)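 Macrophages were infected with trypomastigotes and treated with 3-HK for 24 h. Immunofluorescence counts were made at 72 h post-infection. Intracellular parasites per 200 cells were expressed relative to medium-treated cultures, and infected cells were counted among 200 macrophages. Data are means ± SD of four independent experiments.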

Trypanosoma cruzi [8] = assay: Trypanocidal activity against Trypanosoma cruzi Tulahuen amastigotes infected in BALB/C mouse bone marrow derived macrophages assessed as parasite infected macrophages at 2 uM treated for 24 hrs followed by compound washout measured after 48 hrs by immunofluorescence assay (reference value: 26.84 +/- 7.81%); type: functional
Trypanosoma cruzi [9] = assay: Trypanocidal activity against Trypanosoma cruzi Tulahuen amastigotes infected in BALB/C mouse bone marrow derived macrophages assessed as parasite infected macrophages at 20 uM treated for 24 hrs followed by compound washout measured after 48 hrs by immunofluorescence assay (reference value: 26.84 +/- 7.81%); type: functional
Trypanosoma cruzi [10] = assay: Trypanocidal activity against Trypanosoma cruzi Tulahuen amastigotes infected in BALB/C mouse bone marrow derived macrophages assessed as parasite infected macrophages at 400 uM treated for 24 hrs followed by compound washout measured after 48 hrs by immunofluorescence assay (reference value: 26.84 +/- 7.81%); type: functional
Trypanosoma cruzi [11] = assay: Trypanocidal activity against Trypanosoma cruzi Tulahuen amastigotes infected in BALB/C mouse bone marrow derived macrophages assessed as parasite infected macrophages at 800 uM treated for 24 hrs followed by compound washout measured after 48 hrs by immunofluorescence assay (reference value: 26.84 +/- 7.81%); type: functional
Trypanosoma cruzi [12] = assay: Trypanocidal activity against Trypanosoma cruzi Tulahuen amastigotes infected in BALB/C mouse bone marrow derived macrophages assessed as endocytic index at 0.2 uM treated for 24 hrs followed by compound washout measured after 48 hrs by immunofluorescence assay (reference value: 213.66 +/- 58.79); type: functional
Trypanosoma cruzi [13] = assay: Trypanocidal activity against Trypanosoma cruzi Tulahuen amastigotes infected in BALB/C mouse bone marrow derived macrophages assessed as endocytic index at 200 uM treated for 24 hrs followed by compound washout measured after 48 hrs by immunofluorescence assay (reference value: 213.66 +/- 58.79); type: functional
Trypanosoma cruzi [14] = assay: Trypanocidal activity against Trypanosoma cruzi Tulahuen amastigotes infected in BALB/C mouse bone marrow derived macrophages assessed as endocytic index at 2000 uM treated for 24 hrs followed by compound washout measured after 48 hrs by immunofluorescence assay (reference value: 213.66 +/- 58.79); type: functional
Trypanosoma cruzi [15] = assay: Trypanocidal activity against Trypanosoma cruzi Tulahuen amastigotes infected in BALB/C mouse bone marrow derived macrophages assessed as reduction intracellular parasite growth after 24 hrs by immunofluorescence assay; type: functional, cell-based; in short: as §2
Trypanosoma cruzi [16] = assay: Ratio of IC50 for Trypanosoma cruzi Tulahuen trypomastigotes infected in BALB/C mouse bone marrow derived macrophages to IC50 for Trypanosoma cruzi Tulahuen amastigotes infected in BALB/C mouse bone marrow derived macrophages; type: functional
Trypanosoma cruzi [17] = assay: Trypanostatic activity against Trypanosoma cruzi Tulahuen amastigotes infected in BALB/C mouse bone marrow derived macrophages assessed as swollen mitochondrion at 20 uM after 24 hrs by transmission electron microscopic analysis; type: functional
In short: (§3)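 Bone marrow-derived macrophages were infected for 24 h, then exposed to 20 μM for 24 h or left untreated. Intracellular amastigote ultrastructure was examined by transmission electron microscopy, covering mitochondrion, nucleus, kinetoplast, flagellum, flagellar pocket, subpellicular microtubules and cytoplasmic structures.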

Trypanosoma cruzi [18] = assay: Trypanostatic activity against Trypanosoma cruzi Tulahuen amastigotes infected in BALB/C mouse bone marrow derived macrophages assessed as effect in subpelicullar microtubules at 20 uM after 24 hrs by transmission electron microscopic analysis; type: functional; in short: as §3
J774 = assay: Cytotoxicity against mouse J774 assessed as reduction in cell viability at 0.2 to 2000 uM after 24 hrs by trypan blue exclusion assay; type: cell-based; details: j774, 24 h
In short: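 Mammalian cells (human PBMC, Swan 71, Jurkat; bone marrow-derived macrophages; J774) were exposed to 3-HK at 0.2 to 2000 μM for 24 h. Viability was then scored by trypan blue exclusion.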

Jurkat = assay: Cytotoxicity against human Jurkat cells assessed as reduction in cell viability at 1200 to 2000 uM after 48 hrs by trypan blue exclusion assay; type: cell-based
In short: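 Human PBMC and Jurkat cells were treated for 48 h with a range of 3-HK concentrations or left untreated. Viable cells were counted under light microscopy by trypan blue exclusion. Data are means ± SD of four independent experiments.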

[19] = Induction of apoptosis in BALB/C mouse BMDM assessed as cells with hypodiploid DNA content at 2 uM after 24 hrs by FITC/propidium iodide staining based flow cytometric analysis (reference value: 29.9%); type: functional
[20] = Induction of apoptosis in BALB/C mouse BMDM assessed as cells with hypodiploid DNA content at 200 uM after 24 hrs by FITC/propidium iodide staining based flow cytometric analysis (reference value: 29.9%); type: functional
[21] = Induction of apoptosis in BALB/C mouse BMDM assessed as cells with hypodiploid DNA content at 2000 uM after 24 hrs by FITC/propidium iodide staining based flow cytometric analysis (reference value: 29.9%); type: functional
Trypanosoma cruzi [22] = assay: Trypanocidal activity against Trypanosoma cruzi Tulahuen amastigotes infected in BALB/C mouse bone marrow derived macrophages assessed as reduction in endocytic index at 0.2 uM after 72 hrs by immunofluorescence assay relative to control; type: functional
Trypanosoma cruzi [23] = assay: Trypanocidal activity against Trypanosoma cruzi Tulahuen trypomastigotes in culture medium after 48 hrs by trypan blue assay

SMILES: Nc1c(O)cccc1C(=O)C[C@H](N)C(=O)O
- Activity (Trypanosoma cruzi [1]): Tde
- Activity (Trypanosoma cruzi [2]): 50%
- Activity (Trypanosoma cruzi [3]): 3.88%
- Activity (Trypanosoma cruzi [4]): 12.1%
- Activity (Trypanosoma cruzi [5]): 40.7%
- Activity (Trypanosoma cruzi [6]): 40%
- Activity (Trypanosoma cruzi [7]): Dose-dependent effect
- Activity (Trypanosoma cruzi [8]): 12.4%
- Activity (Trypanosoma cruzi [9]): 8.63%
- Activity (Trypanosoma cruzi [10]): 14.66%
- Activity (Trypanosoma cruzi [11]): 15.1%
- Activity (Trypanosoma cruzi [12]): 67.61
- Activity (Trypanosoma cruzi [13]): 51.43
- Activity (Trypanosoma cruzi [14]): 104.34
- IC50 (Trypanosoma cruzi [15]): 0.2 µM
- Ratio IC50 (Trypanosoma cruzi [16]): 6000
- Activity (Trypanosoma cruzi [17]): Active
- Activity (Trypanosoma cruzi [18]): inactive
- Activity (J774): Non-Toxic
- Activity (Jurkat): Toxic
- Activity [19]: 28.2%
- Activity [20]: 35.4%
- Activity [21]: 26.4%
- inhibition at 0.2 µM (Trypanosoma cruzi [22]): 68%
- IC50 (Trypanosoma cruzi [23]): 200 µM
